ChEMBL document CHEMBL4680064, “Natural product inspired optimization of a selective TRPV6 calcium channel inhibitor” (RSC Med Chem, 2020)
The source made the active and inactive calls. The calls are words filed in the database; no cut-off is given here.

Columns and labels:
HEK293 [1] = test: Effect on cadmium induced toxicity in wild type human HEK293 cells assessed as cell survival at 1 to 10 uM incubated for 24 hrs by XTT assay; assay type: functional, cell-based; settings: dose 1-10 µM
Summary of the method: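 HEK293 wt or HEK-hTRPV6 cells in DMEM with 10% FBS, glutamine, penicillin/streptomycin and non-essential amino acids. Seeded at 1.5 x 10⁴ cells/well and left 24 h, then given CdCl2 at 50 to 0.05 µM with or without test compound at 1.0 or 10 µM; blank was 0.01% DMSO. Incubation 24 h at 37 °C. XTT/PMS read for 2 h at A450−A650, as % viable versus blank. n = 4/concentration, 2 independent experiments.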

[2] = Inhibition of rat L-type calcium channel (diltiazem site) at 10 uM
[3] = target: Voltage-gated inwardly rectifying potassium channel KCNH2 (Homo sapiens, UniProt Q12809); test: Inhibition of human ERG at 10 uM
Chain of Voltage-gated inwardly rectifying potassium channel KCNH2 (Q12809 whole entry): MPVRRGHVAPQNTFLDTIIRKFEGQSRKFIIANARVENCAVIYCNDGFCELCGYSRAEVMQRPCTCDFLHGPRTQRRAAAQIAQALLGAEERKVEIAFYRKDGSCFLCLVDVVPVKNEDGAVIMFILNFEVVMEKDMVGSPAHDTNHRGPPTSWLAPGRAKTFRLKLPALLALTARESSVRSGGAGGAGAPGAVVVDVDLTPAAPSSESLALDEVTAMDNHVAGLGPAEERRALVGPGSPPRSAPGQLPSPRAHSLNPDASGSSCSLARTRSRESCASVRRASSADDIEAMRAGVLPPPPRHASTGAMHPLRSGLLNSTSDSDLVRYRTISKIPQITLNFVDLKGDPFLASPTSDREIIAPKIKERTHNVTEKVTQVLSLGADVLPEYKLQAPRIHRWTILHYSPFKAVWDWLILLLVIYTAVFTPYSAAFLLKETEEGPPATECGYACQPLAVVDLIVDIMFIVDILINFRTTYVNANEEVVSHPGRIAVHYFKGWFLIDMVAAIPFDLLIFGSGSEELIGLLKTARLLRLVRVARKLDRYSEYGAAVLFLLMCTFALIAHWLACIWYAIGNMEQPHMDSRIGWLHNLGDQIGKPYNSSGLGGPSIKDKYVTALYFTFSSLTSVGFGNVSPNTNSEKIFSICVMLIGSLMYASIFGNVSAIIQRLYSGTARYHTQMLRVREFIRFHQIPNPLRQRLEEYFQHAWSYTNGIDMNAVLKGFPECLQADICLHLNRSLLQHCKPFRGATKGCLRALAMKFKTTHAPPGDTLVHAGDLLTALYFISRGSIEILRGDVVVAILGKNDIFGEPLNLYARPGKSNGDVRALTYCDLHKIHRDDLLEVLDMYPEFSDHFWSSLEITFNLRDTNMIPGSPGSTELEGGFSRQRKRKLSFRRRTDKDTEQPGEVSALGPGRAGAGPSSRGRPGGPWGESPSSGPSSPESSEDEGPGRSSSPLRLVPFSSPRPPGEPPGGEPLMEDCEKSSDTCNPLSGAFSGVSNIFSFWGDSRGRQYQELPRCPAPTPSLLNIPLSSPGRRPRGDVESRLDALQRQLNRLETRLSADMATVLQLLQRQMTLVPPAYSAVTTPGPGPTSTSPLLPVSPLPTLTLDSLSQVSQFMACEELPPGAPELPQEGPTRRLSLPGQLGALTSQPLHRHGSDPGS

MCF7 = test: Antiproliferative activity against human MCF7 cells assessed as cell growth inhibition at 0.4 to 100 uM after 6 days by XTT assay; assay type: cell-based; settings: mcf7, 144 h, dose 0.4-100 µM, time 6 day
Summary of the method: (§1)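 Cells grown in RPMI with 10% FBS, 2 mM L-glutamine, penicillin/streptomycin and 1% non-essential amino acids. Seeded at 5 x 10³ cells/well and left 24 h at 37 °C, then treated at 100 μM to 0.4 μM. Exposure 6 days at 37 °C with fresh treatment medium every 48 h. Doxorubicin 10 μM and DMSO 0.01% served as controls. XTT with 1.25% PMS for 2 h; absorbance at 450 minus 650 nm, as % viable versus DMSO. Curves fitted by four-parameter non-linear regression. Mean ± SEM, n = 3/concentration, ≥3 independent experiments.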

MDA-MB-231 = test: Antiproliferative activity against human MDA-MB-231 cells assessed as cell growth inhibition at 0.4 to 100 uM after 6 days by XTT assay; assay type: cell-based; settings: mda-mb-231, 144 h, dose 0.4-100 µM, time 6 day; summary of the method: as §1
SK-OV-3 = test: Antiproliferative activity against human SK-OV-3 cells assessed as cell growth inhibition at 0.4 to 100 uM after 6 days by XTT assay; assay type: cell-based; settings: human, sk-ov-3, 144 h, 100 µM; dose 0.4-100 µM, time 6 day
HEK293 [4] = test: Antiproliferative activity against wild type human HEK293 cells assessed as cell growth inhibition at 0.4 to 100 uM after 6 days by XTT assay; assay type: cell-based; settings: hek293, 144 h, dose 0.4-100 µM, time 6 day
HEK293 [5] = test: Antiproliferative activity human HEK293 cells expressing human TRPV6 assessed as cell growth inhibition at 0.4 to 100 uM after 6 days by XTT assay; assay type: cell-based; settings: hek293, 144 h, dose 0.4-100 µM, time 6 day
T47D = test: Cytotoxicity against human T47D cells assessed as induction of cell morphological changes at 100 uM by inverted microscopic analysis; assay type: cell-based
Summary of the method: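 T47D cells, cultured and treated as in the 6-day XTT proliferation assay, were photographed for morphology after exposure at 100 μM and compared with control cultures.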

D(4) dopamine receptor = target: T1, D(4) dopamine receptor (Homo sapiens, UniProt P21917); test: Inhibition of human dopamine D4.4 receptor at 10 uM
T1 sequence (P21917 whole entry): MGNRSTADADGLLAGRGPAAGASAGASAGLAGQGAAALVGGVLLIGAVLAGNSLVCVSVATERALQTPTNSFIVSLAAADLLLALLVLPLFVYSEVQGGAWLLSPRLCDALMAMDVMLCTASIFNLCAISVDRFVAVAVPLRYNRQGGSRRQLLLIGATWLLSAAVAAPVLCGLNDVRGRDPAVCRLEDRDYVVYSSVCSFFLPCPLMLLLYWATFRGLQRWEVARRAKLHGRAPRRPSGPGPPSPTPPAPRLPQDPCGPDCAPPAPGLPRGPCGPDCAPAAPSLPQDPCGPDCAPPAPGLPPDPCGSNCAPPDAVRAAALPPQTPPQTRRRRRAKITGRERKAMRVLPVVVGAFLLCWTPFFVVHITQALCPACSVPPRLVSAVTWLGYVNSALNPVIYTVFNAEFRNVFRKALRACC

[6] = target: T2, Muscarinic acetylcholine receptor M1 (Homo sapiens, UniProt P11229); test: Inhibition of human muscarinic M1 receptor at 10 uM
T2 sequence (P11229 whole entry): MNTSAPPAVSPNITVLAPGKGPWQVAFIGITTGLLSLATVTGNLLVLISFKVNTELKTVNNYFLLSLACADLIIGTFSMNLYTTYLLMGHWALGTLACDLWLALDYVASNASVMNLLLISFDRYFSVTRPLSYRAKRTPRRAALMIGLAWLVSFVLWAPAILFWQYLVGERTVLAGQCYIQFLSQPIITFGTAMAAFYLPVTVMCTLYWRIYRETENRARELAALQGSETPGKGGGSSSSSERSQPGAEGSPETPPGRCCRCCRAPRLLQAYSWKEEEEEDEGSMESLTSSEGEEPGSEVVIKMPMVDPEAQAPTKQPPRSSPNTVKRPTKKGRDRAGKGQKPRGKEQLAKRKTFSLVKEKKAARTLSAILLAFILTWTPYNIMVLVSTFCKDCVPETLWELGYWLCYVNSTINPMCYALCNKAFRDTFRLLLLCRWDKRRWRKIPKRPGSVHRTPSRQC

Mu-type opioid receptor = Mu-type opioid receptor (Homo sapiens, UniProt P35372); test: Inhibition of human mu-opioid receptor at 10 uM
Chain of Mu-type opioid receptor (P35372 whole entry): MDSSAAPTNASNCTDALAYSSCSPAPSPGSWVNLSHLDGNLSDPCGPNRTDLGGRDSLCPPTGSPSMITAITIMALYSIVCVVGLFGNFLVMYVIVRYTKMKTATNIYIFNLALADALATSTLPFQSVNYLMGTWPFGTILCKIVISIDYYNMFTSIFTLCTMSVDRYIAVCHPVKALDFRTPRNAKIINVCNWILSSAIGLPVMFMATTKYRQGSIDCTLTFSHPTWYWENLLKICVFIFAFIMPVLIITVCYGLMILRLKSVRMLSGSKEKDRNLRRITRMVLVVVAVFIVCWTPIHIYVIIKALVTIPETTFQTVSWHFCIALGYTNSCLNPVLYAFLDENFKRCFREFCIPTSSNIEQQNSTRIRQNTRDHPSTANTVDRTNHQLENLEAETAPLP

[7] = target: Kappa-type opioid receptor (Homo sapiens, UniProt P41145); test: Inhibition of human kappa-opioid receptor at 10 uM
Chain of Kappa-type opioid receptor (P41145 whole entry): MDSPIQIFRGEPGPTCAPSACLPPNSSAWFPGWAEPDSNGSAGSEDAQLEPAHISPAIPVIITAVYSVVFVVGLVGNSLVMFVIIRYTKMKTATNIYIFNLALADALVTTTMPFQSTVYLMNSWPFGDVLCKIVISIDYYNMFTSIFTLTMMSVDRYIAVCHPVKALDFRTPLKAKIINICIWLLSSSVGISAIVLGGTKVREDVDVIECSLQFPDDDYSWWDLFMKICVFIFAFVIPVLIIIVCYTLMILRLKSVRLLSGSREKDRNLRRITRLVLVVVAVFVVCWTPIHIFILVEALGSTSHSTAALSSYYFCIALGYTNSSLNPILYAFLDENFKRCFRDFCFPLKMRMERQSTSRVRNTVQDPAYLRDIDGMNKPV

[8] = target: T3, 5-hydroxytryptamine receptor 1A (Homo sapiens, UniProt P08908); test: Inhibition of human serotonin 5HT-1A receptor at 10 uM
T3 sequence (P08908 whole entry): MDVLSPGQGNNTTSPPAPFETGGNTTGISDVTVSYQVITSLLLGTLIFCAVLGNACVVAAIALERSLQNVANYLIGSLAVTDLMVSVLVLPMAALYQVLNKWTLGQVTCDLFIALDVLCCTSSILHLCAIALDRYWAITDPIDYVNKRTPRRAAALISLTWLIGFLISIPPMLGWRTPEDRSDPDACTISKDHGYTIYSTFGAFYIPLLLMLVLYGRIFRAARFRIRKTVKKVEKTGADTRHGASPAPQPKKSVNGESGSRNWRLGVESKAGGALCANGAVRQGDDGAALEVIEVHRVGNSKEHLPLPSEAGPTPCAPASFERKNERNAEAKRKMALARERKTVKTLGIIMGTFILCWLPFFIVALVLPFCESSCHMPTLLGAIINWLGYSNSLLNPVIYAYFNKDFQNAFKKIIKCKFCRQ

inhibition (INH) [2]: Not Active
inhibition (INH) (D(4) dopamine receptor): Not Active
inhibition (INH) [6]: Not Active
inhibition (INH) (Mu-type opioid receptor): Not Active
inhibition (INH) [7]: Not Active
inhibition (INH) [8]: Not Active
Structure (SMILES): O=c1ccc(CN2CCN([C@H]3CC[C@@](O)(c4cccc(C(F)(F)F)c4)CC3)CC2)c[nH]1
Activity (HEK293 [1]): inactive
inhibition (INH) [3]: Not Active
Activity (MCF7): Non-Toxic
Activity (MDA-MB-231): Non-Toxic
Activity (SK-OV-3): Non-Toxic
Activity (HEK293 [4]): Non-Toxic
Activity (HEK293 [5]): Non-Toxic
Activity (T47D): Non-Toxic
